Test results published in PMC4472004 (Molecular cancer therapeutics, 2014).

How the values were obtained:
[1] = target: PSMA receptor on PC3pip cells (Homo sapiens, UniProt Q04609); test: Competitive binding assay
Summary of the method: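 PC3pip cells (PSMA-transduced PC3; RPMI-1640 with 2 mmol/L L-glutamine and 10% FBS, 37°C, 5% CO2), 5 × 10^5 per tube, incubated 1 h at 37°C with varying test compound concentrations plus 12 nmol/L [3H]-methyl-cysteine urea PSMA radioligand. Cells pelleted at 3,000 × g for 5 min at 4°C and washed 3× with cold PBS. Bound radioactivity by scintillation counting; IC50 from curve fitting.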

PC3pip tumors = test: In vivo NIR imaging; set-up: species or system mice; details: coinjection; up to 1,000-fold excess of Cys-CO-Glu or PSMA-1; 100-fold excess of ZJ-MCC-Ahx-YYYG

PSMA receptor on PC3pip cells, sequence (Q04609 whole entry): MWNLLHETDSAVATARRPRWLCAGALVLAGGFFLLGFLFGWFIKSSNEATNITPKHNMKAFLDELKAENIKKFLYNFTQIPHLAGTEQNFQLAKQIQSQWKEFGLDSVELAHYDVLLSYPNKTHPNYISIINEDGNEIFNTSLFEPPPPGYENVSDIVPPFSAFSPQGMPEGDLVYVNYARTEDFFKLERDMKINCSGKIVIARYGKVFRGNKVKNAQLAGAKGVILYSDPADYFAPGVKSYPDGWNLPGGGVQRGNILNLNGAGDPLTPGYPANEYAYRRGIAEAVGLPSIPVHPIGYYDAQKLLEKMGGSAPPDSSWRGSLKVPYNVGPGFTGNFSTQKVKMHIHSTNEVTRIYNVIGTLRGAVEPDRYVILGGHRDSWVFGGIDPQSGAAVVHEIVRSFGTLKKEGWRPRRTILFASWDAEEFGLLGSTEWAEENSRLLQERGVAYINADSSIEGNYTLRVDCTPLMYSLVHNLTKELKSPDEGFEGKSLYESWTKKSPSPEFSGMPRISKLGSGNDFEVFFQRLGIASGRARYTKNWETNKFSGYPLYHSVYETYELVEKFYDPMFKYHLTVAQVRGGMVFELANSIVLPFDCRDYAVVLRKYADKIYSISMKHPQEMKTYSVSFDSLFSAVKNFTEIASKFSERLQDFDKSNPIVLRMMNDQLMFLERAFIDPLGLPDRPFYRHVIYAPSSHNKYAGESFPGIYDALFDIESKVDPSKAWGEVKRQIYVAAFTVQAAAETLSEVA

Glu-CO-Glu'-Amc-Ahx-Glu-Glu-Glu-Lys-NH2 [PSMA-1]
binding affinity better than the parent ligand Cys-CO-Glu ([1]; ratio of IC50 values): 4.3 fold
effectiveness as in vivo competitor of the PSMA-1–NIR probes (PC3pip tumors): unable to achieve effective competition

NCCCC[C@H](NC(=O)N[C@@H](CCC(=O)O)C(=O)O)C(=O)O [Cys-CO-Glu, (S)-2-(3-((S)-5-amino-1-carboxypentyl)ureido)pentanedioic acid]
IC50 [1]: 9.93 ± 0.07 nM
effectiveness as in vivo competitor of the PSMA-1–NIR probes (PC3pip tumors): unable to achieve effective competition
